From ChEMBL document CHEMBL1133692, “Modeling of the inhibition of retroviral integrases by styrylquinoline derivatives” (J Med Chem, 2000)

molecular target: Gag-Pol polyprotein (Rous sarcoma virus (strain Prague C) (RSV-PrC), UniProt P03354); experiment: Inhibition of rous sarcoma virus (RSV) Integrase.
In short: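 His-tagged RSV integrase catalytic core expressed in E. coli BL21(DE3) (IPTG 1 mM, 3 h, 37 °C) and purified on Ni-NTA. Disintegration assay used 0.5 pmol 5′-32P-labeled annealed DRSV oligonucleotide with 2 pmol core in Tris buffer pH 7.2 for 1 h at 37 °C. Products were resolved on a 15% denaturing polyacrylamide gel and quantified by phosphorimager. IC50 is the concentration halving activity.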

Gag-Pol polyprotein, sequence (P03354 1281-1567 limits assumed): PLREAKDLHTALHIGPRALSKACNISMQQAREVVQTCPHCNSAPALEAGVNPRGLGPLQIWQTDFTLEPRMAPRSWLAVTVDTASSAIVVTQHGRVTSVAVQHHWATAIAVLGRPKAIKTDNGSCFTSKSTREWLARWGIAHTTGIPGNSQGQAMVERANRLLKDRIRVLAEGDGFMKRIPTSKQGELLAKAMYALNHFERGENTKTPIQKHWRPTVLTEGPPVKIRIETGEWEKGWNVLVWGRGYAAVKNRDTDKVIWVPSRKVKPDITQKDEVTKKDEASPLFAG

Compound | IC50 [µM]
CC(=O)Oc1cccc2ccc(/C=C/c3ccccc3)nc12 | > 100
O=C(O)c1ccc2ccc(/C=C/c3ccc(O)cc3O)nc2c1O | 38.3
O=C(O)c1ccc2ccc(/C=C/c3cc(O)c(O)c(O)c3)nc2c1O | 2.1
O=C(O)c1ccc2ccc(/C=C/c3ccc(O)c(O)c3)nc2c1O | 2.3
O=C(O)c1ccc2ccc(/C=C/c3ccccc3)nc2c1O | 10.3
Cc1ccc2cccc(OC(=O)/C=C/c3ccc(O)c(O)c3)c2n1 | > 100
O=C(O)c1ccc2ccc(/C=C/c3ccc(O)cc3)nc2c1O | 20.9
Oc1ccc(/C=C/c2ccc3cccc(O)c3n2)cc1O | 65.1
Nc1cccc2ccc(/C=C/c3ccc(O)c(O)c3)nc12 | > 100
CC(=O)Oc1ccc(/C=C/c2ccc3cccc(OC(C)=O)c3n2)cc1OC(C)=O | > 100
N#Cc1ccc2ccc(/C=C/c3ccc(O)c(O)c3)nc2c1O | 38
O=C(O)c1cc(/C=C/c2ccc3ccc(C(=O)O)c(O)c3n2)ccc1O | 7.4
Oc1cccc2ccc(/C=C/c3ccccc3)nc12 | > 100
O=[N+]([O-])c1cccc2ccc(/C=C/c3ccc(O)c(O)c3)nc12 | > 100

molecular target: Human immunodeficiency virus type 1 integrase (Human immunodeficiency virus 1, UniProt Q7ZJM1); experiment: Inhibition of human immunodeficiency virus-1 (HIV-1) integrase.
In short: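 Disintegration assay with His-tagged HIV-1 integrase catalytic core, expressed in E. coli BL21(DE3) and Ni-NTA purified. Substrate was 0.5 pmol of 5′-32P-labelled, self-annealed DHIV oligonucleotide, reacted with 2 pmol core in Tris buffer pH 7.2 for 1 h at 37 °C. Products were resolved on 15% denaturing polyacrylamide gel and quantified by phosphorimaging. IC50 is the drug concentration halving enzyme activity.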

Human immunodeficiency virus type 1 integrase, sequence (Q7ZJM1 whole entry): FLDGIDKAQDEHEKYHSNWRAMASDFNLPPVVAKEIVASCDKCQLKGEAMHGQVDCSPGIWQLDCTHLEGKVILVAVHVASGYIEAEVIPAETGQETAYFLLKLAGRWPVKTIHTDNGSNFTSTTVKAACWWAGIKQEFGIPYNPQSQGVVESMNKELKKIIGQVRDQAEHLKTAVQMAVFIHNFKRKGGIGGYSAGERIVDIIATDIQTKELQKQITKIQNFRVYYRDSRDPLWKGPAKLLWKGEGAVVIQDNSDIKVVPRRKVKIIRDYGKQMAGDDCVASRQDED

Compound | IC50 [µM]
O=C(O)c1ccc2ccc(/C=C/c3ccc(O)cc3O)nc2c1O | 2.5
